TNAP inh hi DEA – inhibitors of human TNAP at high phosphate acceptor concentration | P05186 | purified TNAP, CDP-star luminescence, 1 M DEA | inhibition, % at 20 µM | 0.03% of 200,000 active | AID 1135;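 active = over 50% inhibition of tissue-nonspecific alkaline phosphatase at 20 µM in the single-dose screen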;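 also: plate controls were DMSO wells for no effect and EDTA-quenched wells as full inhibition for full effect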
Target sequence (P05186 whole entry, looked up): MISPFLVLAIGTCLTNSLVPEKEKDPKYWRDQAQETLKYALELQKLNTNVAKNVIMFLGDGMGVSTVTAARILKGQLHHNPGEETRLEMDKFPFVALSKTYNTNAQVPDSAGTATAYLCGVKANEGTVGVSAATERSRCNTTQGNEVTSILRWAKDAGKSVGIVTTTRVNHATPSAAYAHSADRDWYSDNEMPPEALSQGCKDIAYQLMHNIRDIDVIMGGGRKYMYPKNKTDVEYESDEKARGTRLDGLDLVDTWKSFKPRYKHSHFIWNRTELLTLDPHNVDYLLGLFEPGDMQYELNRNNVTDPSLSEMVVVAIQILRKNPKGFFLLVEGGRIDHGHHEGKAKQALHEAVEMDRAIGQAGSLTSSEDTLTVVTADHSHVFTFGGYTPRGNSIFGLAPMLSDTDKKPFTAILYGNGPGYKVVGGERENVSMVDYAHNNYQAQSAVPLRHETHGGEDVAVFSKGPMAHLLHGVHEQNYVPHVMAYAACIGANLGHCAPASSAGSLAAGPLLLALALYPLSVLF
TNAP inh no acc – inhibitors of human TNAP without phosphate acceptor | purified TNAP, CDP-star luminescence, 30 min | AID 1012 | 0.26% of 200,000 active | inhibition, % at 20 µM | P05186;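 active = tissue-nonspecific alkaline phosphatase inhibition above about 50% at 20 µM in the single-dose screen, limit read from the data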;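 also: 0% = DMSO negative control and 100% = EDTA positive control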
TNAP act hi DEA – TNAP (human) activation, high acceptor; AID 1136; P05186; activation factor at 20 µM; 200,000 tested, under 10 active; purified TNAP, CDP-star luminescence, 1 M DEA, 30 min; stronger effect = higher value; 0 = EDTA background, 1 = DMSO-only activity;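 active = activation factor at least 2 at 20 µM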
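Control set: EDTA negative control, DMSO positive control / Assay system: human TNAP / Quantity: TNAP 1/800 final / Evaluation: TNAP activation factor scaled between EDTA and DMSO control wells / Measured by: luminescent substrate turnover signal / Compound dosing: one dose, 20 µM / Times: 30 min enzyme reaction at room temperature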
PMI act hi M6P – PMI (human) activation, high substrate; P34949; coupled PMI enzyme assay, resazurin fluorescence, 20 min; stronger effect = higher value; 1 = untreated enzyme, 0 = substrate-free blank; activation factor at 20 µM; 0.34% of 190,000 active;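 active = activation factor of 2 or more at 20 µM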
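Test system: human PMI in coupled enzyme assay; Input: PMI at 15 ng/mL final; Medium: HEPES buffer, pH 7.4; Schedule: 20 min incubation at room temperature; Technique: resorufin fluorescence at Ex 544/Em 590 nm; Compound: 20 µM single dose; Probe or stimulus: Near-saturating mannose-6-phosphate, 1.0 mM.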
PMI activator – increases human mannose-6-phosphate isomerase activity; P34949; purified human PMI, coupled resazurin fluorescence, 20 min; stronger effect = higher value; 1 = vehicle control, 0 substrate-free wells; activation factor at 20 µM; 0.005% of 190,000 active; AID 1214;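 active = activation factor of 2 or more at 20 µM, relative to plate controls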
* marks the source's active call; other numbers are inactive results; . = no result given. In the library only some 0.64% were active in any assay of this set; here they are far more common.

SMILES	TNAP inh hi DEA	TNAP inh no acc	TNAP act hi DEA	PMI act hi M6P	PMI activator
CN1/C(=C\C=C2/SC(=S)NC2=O)C(C)(C)c2ccccc21	50.8*	40.8	0.5	0.7	0.8
O=C(NCc1ccco1)c1cccn2c(=O)c3cc4ccccc4cc3nc12	0.5	-3.7	1	2.4*	2*
CN(C)c1nc(N)nc(CSc2nnnn2-c2ccc(F)cc2)n1	-2.4	-19.6	1	1	0.9
Cc1ccc(C(NC(=O)N2CCCC2)C(Cl)Cl)cc1F (configuration not stated)	-4.0	-1.9	1	2*	1.7
CCOc1ccc(-n2cc(-c3ccc(OC)c(OC)c3)[nH]c2=S)cc1	-0.9	61.6*	1	1.1	1.1
COc1ccc(-c2nc(N=Nc3ccc(O)cc3)n[nH]2)cc1	28.7	74.3*	0.7	1	1
CCOc1ccc(C2CC(=O)n3nc(C45CC6CC(CC(C6)C4)C5)nc3S2)cc1OC (configuration not stated)	-3.3	84.8*	1	1	0.9
O=C(COc1ccc(Cl)cc1)NCc1nnc(SCC(=O)Nc2ccccc2F)o1	-2.8	-9.4	1	1	1
COc1ccc(C(=O)c2c(C(F)(F)F)oc3c2C(=O)c2ccccc2C3=O)cc1	-2.4	6.5	1	2*	1.5
CCOc1ccc(-n2c(C)cc(/C=C3/C(=N)N4C(=NC3=O)SN=C4S(C)(=O)=O)c2C)cc1	0.2	-5.5	1	2.1*	1.6
C(=N\Nc1ccccc1)/c1ccc(N2CCOCC2)cc1	-2.9	-5.0	1	2.2*	1.3
O=C(Nc1ccccc1)N1CCCc2ccccc21	0.2	1.7	1	1	1
Cn1c(=S)n(C)c2ccccc21	1.2	7.1	1	1	1
CC(C)(C)c1nc(NC(=O)Nc2ccccc2)sc1Br	-2.3	-5.3	1	0.9	1
Cc1cc(C)c2c(c1)C1C=CCC1C(c1ccc(S(=O)(=O)N3CCOCC3)cc1)N2 (configuration not stated)	-2.8	-5.7	1	2.2*	1.4
Fc1ccc(/C=C2\CCCC3=C2Nc2ncnn2C3c2ccc(F)cc2)cc1 (configuration not stated)	2.9	11.6	1	1	1.1
CSC1=NSC2=NC(=O)/C(=C\c3coc4ccccc4c3=O)C(=N)N12	3.4	-13.5	1	1.7	1.3
Nc1nc(SCC(=O)N2CCCC2)[nH]c(=O)c1-c1ccccc1	-2.6	-8.4	1	1	1
Nc1nc(Cl)cc(N2CCC(c3cc(-c4ccc(Cl)cc4Cl)n[nH]3)CC2)n1	-0.8	55.9*	1	0.9	0.9
O=Cc1ccc(-c2ccccc2C(=O)O)o1	0.9	-4.1	1	1	1
CCNc1nc(NC(C)(C)C)nc(Oc2ccc(=O)n(-c3ccccc3)n2)n1	-4.6	-6.9	1	1.1	1
Cc1ccc2c(CN3CCCc4ccccc43)cc(=O)oc2c1C	-3.3	-6.2	1	2.3*	1.8
Cc1ccc(N/C(=C\C(=O)c2ccccc2)C(=O)O)cc1	0.4	-0.3	1	1	1
C/C(=N\NC(=O)c1ccccc1)c1cc2cc([N+](=O)[O-])ccc2oc1=O	58.5*	19.3	0.4	1.1	0.9
COc1ccc2oc(=O)c(/C(C)=N/Nc3ccccc3)cc2c1	3.7	-8.3	1	2.5*	1.9
SMILES	TNAP inh hi DEA	TNAP inh no acc	TNAP act hi DEA	PMI act hi M6P	PMI activator
Oc1ccc(O)c(Cc2nc3ccccc3s2)c1	1.0	61.2*	1	1	1
Cc1ccc(-n2ncc3c2ncn2c(-c4ccncc4)nnc32)cc1	-1.7	53.9*	1	1	1.1
COc1ccc(C2CC(=O)n3nc(C45CC6CC(CC(C6)C4)C5)nc3S2)cc1OC (configuration not stated)	1.0	88.4*	1	0.9	0.8
O=C(NNc1cccc(Cl)c1)c1cccnc1Cl	1.0	-6.5	1	2*	1.7
O=c1c(N2CCOCC2)coc2ccccc12	.	-8.4	.	2.8*	1.8
C/C(=N\NC(=O)c1ccc([N+](=O)[O-])cc1)c1cc2ccccc2oc1=O	14.1	-2.0	0.9	1.1	1.1
CCn1cc2c(c1-c1cccc(C)c1)c(=O)n(C)c(=O)n2C	-5.1	-11.2	1.1	2.1*	1.5
Nc1ccccc1SCc1cn2ccccc2n1	-5.5	-13.2	1.1	1	1.1
CCOC(=O)/C=c1\s/c(=C\c2sccc2C)c(=O)n1CC(=O)NCc1ccc(C)cc1	1.4	-7.5	1	1.1	1.1
Cn1c(=S)ccc2ccccc21	-7.2	-12.7	1.1	2.3*	1.8
O=C(Cn1c(C(F)(F)F)nc2ccccc21)N=Nc1c(O)[nH]c2ccc(Br)cc12	0.1	-20.9	1	1	1.1
CCCn1cc2c(c1-c1cccc(C)c1)c(=O)n(C)c(=O)n2C	-2.0	-11.2	1	1.1	1
CC(C)NC[C@@H](O)c1ccc(O)c(O)c1	8.9	70.9*	0.9	0.4	0.3
CC(=O)Sc1nc(-c2ccccc2)[nH]c1S(=O)(=O)c1ccc(C)cc1	-6.9	-10.4	1.1	2.2*	1.4
O=[N+]([O-])/C(=C\Nc1ccccc1Cl)S(=O)(=O)c1ccccc1	-0.6	-6.6	1	2.4*	1.4
O=c1cc(/N=C/c2coc3c(ccc4ccccc43)c2=O)[nH]c(=S)[nH]1	24.0	53.3*	0.8	0.8	1
Cc1ccc(NC(=O)N2CCC(=O)N2)cc1	-0.4	-8.1	1	2*	1.3
Cc1ccc(NC(=O)C(C)C(=O)Nc2ccc(C)cc2)cc1	-1.3	-3.3	1	1.1	1.1
Nc1c(C(=O)Nc2nc3ccccc3s2)sc2nc(-c3cccs3)ccc12	5.9	9.7	0.9	0.9	0.9
CC1CCCC2(C1)NC(=S)N(c1ccccc1)N2 (configuration not stated)	-0.1	-6.0	1	2.7*	1.5
CCOc1cccc2sc(NN)nc12	15.1	3.8	0.8	2.2*	1.6
Cc1ccc(C(=O)c2c(C)oc3c2C(=O)C(=O)c2ccccc2-3)cc1	3.6	-2.8	1	0.3	0.3
COc1c(O)c(O)c2oc(-c3ccccc3)cc(=O)c2c1OC	3.7	3.5	1	0.9	0.8
C/C(=N\Nc1ccc(Cl)c(C(=O)O)c1)c1ccc2c(c1)OCO2	-5.9	-14.8	1.1	2.8*	1.9
Cc1nonc1-c1csc(N)n1	0.0	-10.3	1	0.9	0.9
O=C(CNC(=S)N(Cc1ccccc1)Cc1ccccc1F)NCCc1ccc(Cl)cc1	-19.7	-32.5	1.2	1	0.9
CCn1c([N+](=O)[O-])nc2c1c(=O)[nH]c(=O)n2C	-1.4	-5.2	1	0.6	1.1

Screening data as filed in PubChem.
